7 compounds from ChEMBL document CHEMBL1140409, “Discovery of potent, nonsystemic apical sodium-codependent bile acid transporter inhibitors (Part 2)” (J Med Chem, 2005) can be followed below.

The nature of data set [1]: Amount (dissolved in aqueous Tween-80) in bile of rat was determined by fecal bile acid content for 45 min in a 37 degree C. In kind it is ADME, tissue-based, Feces. The arrangement: concentration or dose not given beside the values. Conditions: in vivo, 0.75 h. The essentials:
(§1)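 Male Wistar rats (275–300 g) were gavaged once each morning for 4 days at 5, 0.2 or 0.04 mpk in aqueous 0.2% (v/v) Tween-80 (2 mL/kg). Feces from the final 48 h were homogenized in twice their weight of water. Homogenate was diluted in butanol/water (2:0.6), extracted 45 min at 37 °C, centrifuged, and bile acids (μmol/day) measured enzymatically. Scores compared against a reference analogue at 0.04 mg/kg.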

A short description of data set [2]: Efficacy to increase fecal bile acid excretion; ++ is even more effective. Type of data set: ADME, tissue-based, Feces. Conditions: rat. Put shortly:
as §1

Data set [3] deals with T1, Ileal sodium/bile acid cotransporter (Homo sapiens, UniProt Q12908).
T1 sequence (Q12908 whole entry): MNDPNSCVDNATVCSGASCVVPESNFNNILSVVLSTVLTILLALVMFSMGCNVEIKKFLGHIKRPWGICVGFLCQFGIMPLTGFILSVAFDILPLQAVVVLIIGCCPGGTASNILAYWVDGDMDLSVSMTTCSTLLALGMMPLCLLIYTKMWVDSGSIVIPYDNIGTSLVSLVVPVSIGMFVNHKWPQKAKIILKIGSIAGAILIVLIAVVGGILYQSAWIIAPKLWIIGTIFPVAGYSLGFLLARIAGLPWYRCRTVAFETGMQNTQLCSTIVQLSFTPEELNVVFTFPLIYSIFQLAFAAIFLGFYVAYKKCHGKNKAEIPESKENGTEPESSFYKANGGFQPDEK
Put plainly: In vitro inhibition of ASBT mediated uptake of [14C]taurocholate (5 uM) in baby hamster cells expressing human IBAT. In kind it is cell-based.

Data set [4] in a line: Maximum biliary concentration (dissolved in aqueous Tween-80) was determined on intragastric administration at 5-0.04 mg/kg in portal vein of rat gavage model. In kind it is ADME, organism-based, Bile. The arrangement: dose 0.04 mg/kg, route […]. Conditions: po.
Data set [5] can be described thus: Maximum biliary concentration (dissolved in aqueous Tween-80) was determined on intragastric administration at 5-0.04 mg/kg in […] of rat gavage model. Type of data set: ADME, organism-based, Bile. The arrangement: dose 0.04 mg/kg, route […]. Conditions: […] (blood), po.
The nature of data set [6]: Efficacy to increase fecal bile acid excretion; + is more efficacious. Type of data set: ADME, tissue-based, Feces. Conditions: rat. The essentials: as §1

As usually defined, the IC50 is the concentration that inhibits the measured activity by half. Consider `CCCCC1(CCCC)CS(=O)(=O)c2ccc(N(C)C)cc2[C@@H](c2ccc(OCc3ccc(C[n+]4ccccc4)cc3)cc2)[C@H]1O`, for which, in data set [1], the Activity was 0.03%. Also, the Efficacy result in data set [2] was “Even more effective”. The compound further showed an IC50 in data set [3] of 1 nM.

One may read the Cmax as the highest concentration seen after dosing. `CCCCC1(CCCC)CS(=O)(=O)c2ccc(N(C)C)cc2[C@@H](c2ccc(OCCCCC(=O)O)cc2)[C@H]1O` yielded an Activity in data set [1] of 3.3%. Moreover, the results for the Cmax in data set [4] and in data set [5] were 1100 ng/mL and 5100 ng/mL, respectively. In data set [2], the Efficacy entry is given as “Even more effective”. The same compound had an IC50 in data set [3] of 8.5 nM.

In turn, `CCCCC1(CCCC)CS(=O)(=O)c2ccc(N(C)C)cc2[C@@H](c2ccc(OCc3cc[n+](C)cc3)cc2)[C@H]1O` registered an Activity in data set [1] of 0.03%. In addition, in data set [6], the Efficacy entry is listed as “More efficacious than analogue 2”. The same compound returned a half-inhibitory concentration (IC50) in data set [3] of 0.75 nM.

Take `CCCCC1(CCCC)CS(=O)(=O)c2ccc(N(C)C)cc2[C@@H](c2ccc(OCCCCCN(CC(=O)O)CC(=O)O)cc2)[C@H]1O`: the Activity in data set [1] worked out at 0.24%. Further, in data set [6], the Efficacy entry is “More efficacious than analogue 2”. The compound further gave an IC50 in data set [3] of 2.3 nM.

Regarding `CCCCC1(CCCC)CS(=O)(=O)c2ccc(N(C)C)cc2[C@@H](c2ccc(OCc3cccc(CN(CC(=O)O)CC(=O)O)n3)cc2)[C@H]1O`, the Activity in data set [1] is listed as 0.17%. In data set [6], the Efficacy result is reported as “More efficacious than analogue 2”. The half-maximal inhibitory concentration (IC50) in data set [3] worked out at 4 nM.

For the compound `CCCCC1(CCCC)CS(=O)(=O)c2ccc(N(C)C)cc2[C@@H](c2ccc(OCCC[N+]34CCN(CC3)CC4)cc2)[C@H]1O`, the Activity in data set [1] stood at 0.21%. In data set [6], the Efficacy result was “More efficacious than analogue 2”.

Turning to `CCCCC1(CCCC)CS(=O)(=O)c2ccc(N(C)C)cc2[C@@H](c2ccc(OCC(=O)O)cc2)[C@H]1O`, in data set [1], the Activity stood at 15.04%. For the same compound, the Cmax in data set [5] was determined as 960 ng/mL. This compound also came in with a half-inhibitory concentration (IC50) in data set [3] of 27 nM.
